# Assay results collected from several papers.
# Lines come from different studies, so protocols differ. pEC50, pIC50, pKd, pKi: −log10 of the molar value.
# HTR2B: 5-hydroxytryptamine receptor 2B (HTR2B, Homo sapiens, UniProt P41595)
# HLA class I histocompatibility antigen, B alpha chain: HLA class I histocompatibility antigen, B alpha chain (Homo sapiens, UniProt P01889)
# HTR2C: 5-hydroxytryptamine receptor 2C (HTR2C, Homo sapiens, UniProt P28335)
SMILES,target,assay,conditions,endpoint,value
CCCCC1CNC2CCc3ccc(OC)cc3C12 (racemic),HTR2B,"ligand displacement, radioligand",,pKi,6.77
Nc1ncnc2c1ncn2[C@@H]1O[C@H](C[C@@H](N)CC[C@H](N)C(=O)O)[C@@H](O)[C@H]1O,"mRNA cap guanine-N(7) methyltransferase (RNMT, Homo sapiens, UniProt O43148)","enzyme activity, inhibitor",,pIC50,5.04
CC[C@H](C)[C@H](NC(=O)[C@@H]1CCCN1C(=O)[C@H](Cc1c[nH]cn1)NC(=O)[C@H](CCCCN)NC(=O)[C@H](Cc1ccc(O)cc1)NC(=O)[C@@H](NC(=O)[C@@H](N)Cc1ccc(O)cc1)[C@@H](C)O)C(=O)N[C@@H](Cc1ccc(O)cc1)C(=O)N[C@@H](CC(C)C)C(=O)O,"HLA class I histocompatibility antigen, B alpha chain",cell-free assay,,pIC50,4.75
CC(C)CC[C@@H](O)[C@@H](C)[C@H]1CC[C@H]2[C@@H]3CC=C4C[C@@H](O)CC[C@]4(C)[C@H]3CC[C@]12C,"Cholesterol side-chain cleavage enzyme, mitochondrial (CYP11A1, Homo sapiens, UniProt P05108)",binding,,pKd,6.79
CC[C@H](C)[C@H](NC(=O)[C@H](Cc1ccccc1)NC(=O)[C@@H]1CCCN1C(=O)CNC(=O)[C@H](Cc1ccc(O)cc1)NC(=O)[C@H](CCSC)NC(=O)[C@@H](N)CCCNC(=N)N)C(=O)N[C@@H](Cc1c[nH]cn1)C(=O)N[C@@H](Cc1ccccc1)C(=O)O,"HLA class I histocompatibility antigen, B alpha chain",cell-free assay,,pIC50,4.50
CC[C@H](C)[C@H](NC(=O)[C@@H]1CCCN1C(=O)[C@H](CCC(=O)O)NC(=O)[C@H](CC(C)C)NC(=O)[C@@H](N)C(C)C)C(=O)N[C@@H](CC(C)C)C(=O)N[C@@H](Cc1c[nH]cn1)C(=O)N[C@@H](CO)C(=O)N[C@H](C(=O)O)[C@@H](C)OP(=O)(O)O,"Serine/threonine-protein kinase PLK1, polo-box (PLK1, Homo sapiens, UniProt P53350)","binding, MST",pH 8,pKd,7.86
COc1cc2c(cc1OC)CN(CCc1ccc(NC(=O)c3cccc4c(=O)c5cccc(OC)c5[nH]c34)cc1)CC2,HTR2C,cell-free assay,,pKi,7.03
CC[C@H](C)[C@H](NC(=O)[C@H](CCCNC(=N)N)NC(=O)[C@H](CC(N)=O)NC(=O)[C@H](Cc1ccccc1)NC(=O)[C@@H](NC(=O)[C@@H](N)Cc1ccc(O)cc1)[C@@H](C)O)C(=O)N[C@@H](Cc1c[nH]cn1)C(=O)N[C@@H](CCC(=O)O)C(=O)N[C@@H](Cc1ccccc1)C(=O)O,"HLA class I histocompatibility antigen, B alpha chain",cell-free assay,,pIC50,4.36
c1cncc([C@@H]2CCCN2)c1,"Neuronal acetylcholine receptor; alpha3/beta4 (Rattus norvegicus, UniProt P04757+P12392)","cell-free assay, radioligand",,pKi,5.89
COc1cc2c(cc1OC)-c1c(OC)c(OC)cc3c1[C@H](C2)N(C)CC3,HTR2B,"ligand displacement, radioligand",,pKi,6.67
N#CC(C#N)=Cc1ccc([N+](=O)[O-])c(O)c1,"Casein kinase I isoform delta (CSNK1D, Homo sapiens, UniProt P48730)","binding, SPR",,pKd,< 4.30
COc1cc(CCNC(c2ccccc2O)C2CC2)c(OC)cc1C#N (centres unmarked),HTR2C,"calcium signal, agonist",,pEC50,< 5.00
COc1cc2c3c(c1OC)-c1c(cccc1OC)CC3N(C)CC2 (racemic),HTR2B,"ligand displacement, radioligand",,pKi,6.22
COc1cc(C(F)(F)F)c(OC)cc1C1CCCNC1 (centres unmarked),HTR2B,"G protein activation, agonist, BRET",,pEC50,6.92
CC[C@H](C)[C@H](NC(=O)[C@@H](NC(=O)[C@H](CCCCN)NC(=O)[C@H](Cc1c[nH]cn1)NC(=O)[C@H](Cc1ccc(O)cc1)NC(=O)[C@H](CCSC)NC(=O)[C@@H](N)CCCNC(=N)N)C(C)C)C(=O)N[C@H](C(=O)N[C@@H](Cc1ccccc1)C(=O)O)[C@@H](C)O,"HLA class I histocompatibility antigen, B alpha chain",cell-free assay,,pIC50,5.76
CCCC(NCCc1cc(OC)c(C#N)cc1OC)c1ccccc1O (centres unmarked),HTR2C,"calcium signal, agonist",,pEC50,5.10
CC(C)C[C@H](NC(=O)[C@H](CCC(N)=O)NC(=O)[C@H](CCCNC(=N)N)NC(=O)[C@H](CO)NC(=O)[C@H](Cc1ccc(O)cc1)NC(=O)[C@H](CC(C)C)NC(=O)[C@@H](N)CCCNC(=N)N)C(=O)N[C@@H](Cc1c[nH]cn1)C(=O)N[C@@H](Cc1ccccc1)C(=O)O,"HLA class I histocompatibility antigen, B alpha chain",cell-free assay,,pIC50,5.12
